Results: ChEMBL document CHEMBL3758162, “Synthesis, biological characterization and molecular modeling insights of spirochromanes as potent HDAC inhibitors” (Eur J Med Chem, 2016)

What was measured:
[1] = Solubility of the compound at pH 4.5; format: physicochemical; conditions: buffer
[2] = Antiproliferative activity against human HCT116 cells assessed as cell viability after 72 hrs by CellTitre-Glo luminescent assay; format: functional, cell-based, HCT-116
A549 = experiment: Antiproliferative activity against human A549 cells assessed as cell viability after 72 hrs by CellTitre-Glo luminescent assay; format: functional, cell-based
[3] = Metabolic stability in mouse liver microsomes assessed as compound remaining at 1 uM preincubated for 10 mins measured after 30 mins by LC-MS/MS analysis; format: ADME; conditions: liver microsomes, read-out: Stability
In short: (§1)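 Compound at 1 µM pre-incubated 10 min at 37 °C in potassium phosphate buffer pH 7.4 with 0.5 mg/mL mouse or human hepatic microsomes. Parent quantified by LC-MS/MS (ESI+, MRM, verapamil internal standard). % remaining = peak area at 30 min / area at 0 min × 100; n≥2, mean.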

K562 = experiment: Antiproliferative activity against human K562 cells assessed as cell viability after 72 hrs by CellTitre-Glo luminescent assay; format: functional, cell-based
CYP2D6 = CYP2D6 (Homo sapiens, UniProt P10635); experiment: Inhibition of human CYP2D6 using 3-[2-(N,N-diethyl-N-methylamino)ethyl]-7-methoxy-4-methylcoumarin as substrate at 10 uM after 30 mins by fluorimetric analysis; format: ADME
CYP2D6, sequence (P10635 whole entry): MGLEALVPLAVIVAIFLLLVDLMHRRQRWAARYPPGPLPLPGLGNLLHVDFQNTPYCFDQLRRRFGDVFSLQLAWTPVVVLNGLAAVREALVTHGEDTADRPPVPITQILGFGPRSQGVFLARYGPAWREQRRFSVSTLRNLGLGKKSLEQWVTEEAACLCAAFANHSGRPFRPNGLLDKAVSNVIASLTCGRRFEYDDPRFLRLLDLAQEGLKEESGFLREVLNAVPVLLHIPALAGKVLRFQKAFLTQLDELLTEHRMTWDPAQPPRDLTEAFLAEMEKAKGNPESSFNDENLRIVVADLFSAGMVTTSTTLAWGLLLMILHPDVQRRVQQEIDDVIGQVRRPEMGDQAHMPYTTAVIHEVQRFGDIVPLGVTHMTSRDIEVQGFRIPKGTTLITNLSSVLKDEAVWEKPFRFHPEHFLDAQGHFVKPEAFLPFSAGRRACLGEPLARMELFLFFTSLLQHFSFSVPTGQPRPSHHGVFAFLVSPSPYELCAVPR
In short: (§2)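 Test compounds at 10 µM in potassium phosphate buffer pH 7.4 with NADPH regenerating system (final 1.3 mM NADP⁺, 3.3 mM glucose 6-phosphate, 0.4 U/ml G6PDH); reaction started at 37 °C by adding Supersomes isoenzyme plus substrate. Enzyme and substrate amounts: CYP1A2 0.5 pmol, 5 µM CEC; CYP2C19 0.5 pmol, 25 µM CEC; CYP3A4 1 pmol, 50 µM BFC; CYP2D6 1.5 pmol, 1.5 µM AMMC. Stopped with acetonitrile/Tris base; fluorescence read; % inhibition versus enzyme without inhibitor; n≥2, mean.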

CYP1A2 = target: T1, CYP1A2 (Homo sapiens, UniProt P05177); experiment: Inhibition of human CYP1A2 using 3-cyano-7-ethoxycoumarin as substrate at 10 uM after 15 mins by fluorimetric analysis; format: ADME; conditions: probe 3-cyano-7-ethoxycoumarin; in short: as §2
T1 sequence (P05177 whole entry): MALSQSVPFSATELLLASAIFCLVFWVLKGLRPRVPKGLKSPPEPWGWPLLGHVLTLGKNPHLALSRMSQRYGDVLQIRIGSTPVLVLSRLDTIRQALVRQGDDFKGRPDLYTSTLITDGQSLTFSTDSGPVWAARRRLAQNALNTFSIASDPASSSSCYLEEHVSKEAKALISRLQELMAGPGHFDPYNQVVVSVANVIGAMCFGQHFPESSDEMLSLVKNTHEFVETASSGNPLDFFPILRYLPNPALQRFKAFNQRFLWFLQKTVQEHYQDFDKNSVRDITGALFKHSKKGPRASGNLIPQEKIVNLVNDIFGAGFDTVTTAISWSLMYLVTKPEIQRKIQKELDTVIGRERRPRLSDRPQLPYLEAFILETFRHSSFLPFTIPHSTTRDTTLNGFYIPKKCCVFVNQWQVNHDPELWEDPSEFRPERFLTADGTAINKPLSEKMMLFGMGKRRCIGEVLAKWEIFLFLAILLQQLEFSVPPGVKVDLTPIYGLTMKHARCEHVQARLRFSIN

[4] = Metabolic stability in human liver microsomes assessed as compound remaining at 1 uM preincubated for 10 mins measured after 30 mins by LC-MS/MS analysis; format: ADME; conditions: liver microsomes, read-out: Stability; in short: as §1
Histone deacetylase = experiment: Inhibition of HDAC in human HeLa cells nuclear extract using Fluor de lys as substrate after 15 mins by fluorometric analysis; format: cell-based
CYP3A4 = CYP3A4 (Homo sapiens, UniProt P08684); experiment: Inhibition of human CYP3A4 using 7-benzyloxy-4-(trifluoromethyl)-coumarin as substrate at 10 uM after 30 mins by fluorimetric analysis; format: ADME; conditions: probe 7-benzyloxy-4-(trifluoromethyl)-coumarin; in short: as §2
CYP3A4, sequence (P08684 whole entry): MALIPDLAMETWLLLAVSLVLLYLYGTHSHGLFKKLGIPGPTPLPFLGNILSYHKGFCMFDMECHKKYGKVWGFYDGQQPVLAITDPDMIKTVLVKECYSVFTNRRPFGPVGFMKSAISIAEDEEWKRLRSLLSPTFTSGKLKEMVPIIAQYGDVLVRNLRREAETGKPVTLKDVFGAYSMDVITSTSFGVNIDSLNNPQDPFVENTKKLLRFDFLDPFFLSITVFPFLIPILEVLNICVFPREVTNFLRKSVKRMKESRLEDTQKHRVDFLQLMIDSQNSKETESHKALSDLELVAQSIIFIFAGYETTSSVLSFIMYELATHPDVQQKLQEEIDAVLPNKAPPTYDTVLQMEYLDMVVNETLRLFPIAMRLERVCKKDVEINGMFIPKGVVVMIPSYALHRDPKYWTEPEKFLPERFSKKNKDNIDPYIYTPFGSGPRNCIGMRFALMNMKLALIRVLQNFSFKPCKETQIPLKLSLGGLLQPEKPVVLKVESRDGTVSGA

CYP2C19 = CYP2C19 (Homo sapiens, UniProt P33261); experiment: Inhibition of human CYP2C19 using 3-cyano-7-ethoxycoumarin as substrate at 10 uM after 30 mins by fluorimetric analysis; format: ADME; conditions: probe 3-cyano-7-ethoxycoumarin; in short: as §2
CYP2C19, sequence (P33261 whole entry): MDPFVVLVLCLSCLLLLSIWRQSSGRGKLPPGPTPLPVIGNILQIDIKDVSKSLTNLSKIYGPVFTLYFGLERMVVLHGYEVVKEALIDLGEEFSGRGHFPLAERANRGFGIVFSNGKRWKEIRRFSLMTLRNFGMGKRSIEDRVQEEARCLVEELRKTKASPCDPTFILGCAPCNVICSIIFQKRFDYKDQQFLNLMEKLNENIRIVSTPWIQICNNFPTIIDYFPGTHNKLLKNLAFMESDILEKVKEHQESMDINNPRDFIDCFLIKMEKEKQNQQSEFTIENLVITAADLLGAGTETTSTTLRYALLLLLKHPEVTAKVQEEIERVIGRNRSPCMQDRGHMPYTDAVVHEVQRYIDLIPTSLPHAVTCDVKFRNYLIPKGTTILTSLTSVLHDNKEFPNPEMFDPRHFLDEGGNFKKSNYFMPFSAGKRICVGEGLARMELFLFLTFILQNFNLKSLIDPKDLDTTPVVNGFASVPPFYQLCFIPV

SMILES	solubility [1] [µM]	IC50 ([2]; Homo sapiens, HCT-116, 72 h) [nM]	IC50 (A549; Homo sapiens, A549, 72 h) [nM]	remaining at 0.5 h, 1 µM [3] [%]	IC50 (K562; Homo sapiens, K562, 72 h) [nM]	inhibition at 0.5 h, 10 µM (CYP2D6) [%]	inhibition at 0.25 h, 10 µM (CYP1A2) [%]	remaining at 0.5 h, 1 µM [4] [%]	IC50 (Histone deacetylase) [nM]	inhibition at 0.5 h, 10 µM (CYP3A4) [%]	inhibition at 0.5 h, 10 µM (CYP2C19) [%]	IC50 ([2]; hct-116) [nM]	IC50 (A549; a549) [nM]	IC50 (K562; k562) [nM]
O=C(/C=C/c1ccc2c(c1)C(=O)CC1(CN(Cc3ccccc3)C1)O2)NO	> 500	76	245	44	175	64	5	44	67	53	40	–	–	–
Cn1cc(CN2CC3(CC(=O)c4cc(/C=C/C(=O)NO)ccc4O3)C2)c2ccccc21	> 500	78	242	27	46	74	8	51	62	84	68	–	–	–
O=C(/C=C/c1ccc2c(c1)C(=O)CC1(CCCN(CCc3ccccc3)C1)O2)NO (racemic)	–	52	157	19	106	–	–	16	1	–	–	–	–	–
CN1CCCC2(CC(=O)c3cc(/C=C/C(=O)NO)ccc3O2)C1 (racemic)	> 500	63	103	72	56	14	5	42	237	51	12	–	–	–
O=C(/C=C/c1ccc2c(c1)C(=O)CC1(CCCN(C(=O)c3ccccc3)CC1)O2)NO (racemic)	–	617	3780	–	1110	–	–	–	110	–	–	–	–	–
Cn1cc(CN2CCCC3(CC(=O)c4cc(/C=C/C(=O)NO)ccc4O3)C2)c2ccccc21 (racemic)	–	78	425	23	147	–	–	19	183	–	–	–	–	–
Cn1cc(CN2CCCC3(CC2)CC(=O)c2cc(/C=C/C(=O)NO)ccc2O3)c2ccccc21 (racemic)	–	60	260	19	46	–	–	< 30	114	–	–	–	–	–
Cn1cc(CN2CCC3(CC(=O)c4cc(/C=C/C(=O)NO)ccc4O3)C2)c2ccccc21 (racemic)	–	47	180	8	51	–	–	16	85	–	–	–	–	–
O=C(/C=C/c1ccc2c(c1)C(=O)CC1(CCN(CCc3ccccc3)C1)O2)NO (racemic)	> 500	43	272	31	102	41	5	31	27	64	59	–	–	–
O=C(/C=C/c1ccc2c(c1)C(=O)CC1(CCCN(Cc3ccc(F)cc3)CC1)O2)NO (racemic)	–	63	333	25	144	–	–	11	149	–	–	–	–	–
O=C(/C=C/c1ccc2c(c1)C(=O)CC1(CCCN(Cc3ccccc3)C1)O2)NO (single isomer, unassigned; (-))	–	–	–	–	–	–	–	–	84	–	–	326	1060	441
O=C(/C=C/c1ccc2c(c1)C(=O)CC1(CCCN(Cc3ccccc3)C1)O2)NO (stereo in doubt; 33j)	–	–	–	–	–	–	–	–	143	–	–	447	1460	523
O=C(CCCCCCC(=O)Nc1ccccc1)NO [VORINOSTAT]	–	–	–	82	–	25	25	93	–	35	69	–	–	–
